Results from PMC10625806 (European journal of pharmaceutical sciences : official …, 2018).
Values joined by “and” are separate entries in the source; they are usually repeats but may differ in a detail not shown here. Identical values can stand only once.

Assays:
[1] = tested on: OXE receptor; settings: stated without experiment in this paper; ref not given; cited from earlier work
[2] = tested on: feline OXE receptor; settings: ref Cossette et al., 2015; cited from earlier work
[3] = Metabolism of 264 by monkey liver microsomes; type: in vitro ADME, cynomolgus monkeys; settings: 0.5 mg protein/ml; 264 100 μM; NADPH 2 mM; 4 h, 37 °C
How it was run: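 Pooled male cynomolgus liver microsomes in PBS were incubated with test compound and NADPH, then stopped with MeOH and cooling to 0 °C. Products were analysed by precolumn extraction/RP-HPLC on a Kinetex C18 column (1 ml/min, 35 °C, 0.02% HOAc) using 61–82% MeOH over 63 min or 38–70% MeCN over 78 min. Metabolites were assigned by co-chromatography with authentic standards and by UV spectra.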

[4] = Plasma levels of 264 after oral gavage to rats; type: in vivo, Sprague-Dawley rats; settings: rat
How it was run: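 Test compound was dissolved in EtOH (100 μl), added to 20 mM NaHCO3 pH 8.0 (1 ml), vortexed, and the whole suspension given by gavage at 5–30 mg/kg to Sprague-Dawley rats (200–250 g) fasted 3 h. Rats were killed with CO2 at set times, and blood was taken by cardiac puncture. Plasma was solid-phase extracted with an internal standard and run on Novapak C18 RP-HPLC (70–100% MeOH, 0.02% HOAc, 15 min, 30 °C).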

[5] = tested on: OXE receptor; assay: 5-oxo-ETE-induced actin polymerization in monkey neutrophils; type: cell-based, cynomolgus monkey; settings: read-out: IC50, inhibition of 5-oxo-ETE-induced actin polymerization, 5-oxo-ETE 10 nM
[6] = Solubility in aqueous solutions; type: physicochemical; settings: even as the carboxylate anion
[7] = Plasma levels of 264 and its metabolites after oral gavage to monkeys; type: in vivo, cynomolgus monkeys
How it was run: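 An ethanolic stock was added to 10 volumes of 20 mM NaHCO3, vortexed, made fresh for each animal and gavaged at 30 or 75 mg/kg (30 mg/kg to 4 animals). Blood (1 ml) was collected in heparinized tubes up to 24 h and centrifuged to plasma. Extracts were run on Kinetex C18 RP-HPLC (H2O/MeCN, 0.02% HOAc; 30–65% MeCN over 1–20 min). Metabolites were identified by co-chromatography with standards.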

[8] = target: OXE receptor (Homo sapiens, UniProt Q8TDS5); assay: 5-oxo-ETE-induced calcium mobilization in human neutrophils; type: cell-based; settings: for times less potent than 264: ratio of IC50, calcium mobilization in human neutrophils
OXE receptor, sequence (Q8TDS5 whole entry): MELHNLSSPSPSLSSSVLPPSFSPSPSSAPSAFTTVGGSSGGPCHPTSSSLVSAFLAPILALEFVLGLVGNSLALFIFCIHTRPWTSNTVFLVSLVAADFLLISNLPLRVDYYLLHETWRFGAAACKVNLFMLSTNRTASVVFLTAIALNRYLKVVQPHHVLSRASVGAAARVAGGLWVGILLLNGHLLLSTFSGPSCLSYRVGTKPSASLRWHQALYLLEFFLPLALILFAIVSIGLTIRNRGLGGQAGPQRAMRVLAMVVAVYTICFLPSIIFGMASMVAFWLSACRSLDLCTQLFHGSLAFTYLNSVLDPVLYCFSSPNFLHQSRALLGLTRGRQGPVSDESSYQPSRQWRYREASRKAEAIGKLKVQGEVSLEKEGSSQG

[9] = monkey, oral gavage 30 mg/kg 264
[10] = monkey, oral gavage 75 mg/kg 264
[11] = cynomolgus, cynomolgus monkey, plasma, po, 75 mg/kg

Work on `CC(CC(=O)O)CC(=O)n1c(CCCC(=O)O)cc2ccc(Cl)cc21` (stereo not drawn) [dinor-ω-carboxy-264, 5-[2-(3-Carboxy-propyl)-6-chloro-indol-1-yl]-3-methyl-5-oxo-pentanoicacid] yielded an IC50 [8] of 5700 nM.
In the case of `CC(CC(=O)O)CC(=O)n1c(CCCCCCO)cc2ccc(Cl)cc21` (stereo not drawn) [ω1-hydroxy-264, 5-[6-Chloro-2-(6-hydroxy-hexyl)-indol-1-yl]-3-methyl-5-oxo-pentanoic acid], the IC50 [8] is reported as 530 nM.
In the case of `CC(O)CCCCc1cc2ccc(Cl)cc2n1C(=O)CC(C)CC(=O)O` (stereo not drawn) [ω2-hydroxy-264, 5-[6-Chloro-2-(5-hydroxy-hexyl)-indol-1-yl]-3-methyl-5-oxo-pentanoicacid], the concentration at 24 h [7, 11] is reported as roughly 9 µM, the “plasma concentration relative to that of 264 between 8 and 12 h” value ([7]; monkey, oral 30 mg/kg 264, 8-12 h) is reported as “about 5 times” and the “plateau plasma concentration between 1 and 4 h” value [7, 9] is reported as ~ 9 μM. For the same compound, the maximal plasma levels [7, 10] was ~ 28 μM, the IC50 [8] was 3300 nM and the “times less potent than 264” value [8] was roughly 400 times.
With `CC(=O)CCCCc1cc2ccc(Cl)cc2n1C(=O)CC(C)CC(=O)O` (stereo not drawn) [ω2-oxo-264, 5-[6-Chloro-2-(5-oxo-hexyl)-indol-1-yl]-3-methyl-5-oxo-pentanoic acid] the Tmax ([7]; cynomolgus, cynomolgus monkey, plasma, po, 30 mg/kg) was 4 h, the Tmax [7, 11] was 8 to 12 h and the maximal plasma levels [7, 9] was ~ 4 μM. The maximal plasma levels [7, 10] was ~ 12 μM, the IC50 [8] was 1400 nM and the “times less potent than 264” value [8] was roughly 170 times.
For `CC(CC(=O)O)CC(=O)n1c(CCCCCC(=O)O)cc2ccc(Cl)cc21` (stereo not drawn) [ω-carboxy-264, 6-[1-(4-Carboxy-3-methyl-butyryl)-6-chloro-1H-indol-2-yl]-hexanoicacid], the IC50 [8] was 13000 nM.
